Published values gathered from unrelated publications.
Compare with care: the assays were run in different laboratories.
Target: Dual specificity mitogen-activated protein kinase kinase 1 (MAP2K1, Homo sapiens, UniProt Q02750)

`COc1ccc2[nH]c3c4[nH]c5ccc(OC)cc5c4c4c(c3c2c1)C(=O)NC4=O` has a remaining binding of 70% (binding; competition with immobilised ligand; 1 µM).
For `COc1ccc2oc(-c3ccc4nc(N)oc4c3)c/c(=N\c3ccccc3NC(=O)CCN)c2c1`, the remaining binding was 102% (binding; 1 µM).
For `C=CC(=O)N1CCC[C@@H](n2nc(-c3ccc(Oc4ccccc4)cc3)c3c(N)ncnc32)C1`, the inhibition was 84% (enzyme activity; inhibitor; 1 µM).
The remaining binding of `Cc1ccc(NC(=O)c2ccnc(C(F)(F)F)c2)cc1-c1cc(OCCO)nc(N2CCOCC2)c1` is reported as 86% (binding; competition with immobilised ligand; 1 µM).
For `Cc1cc(O)c(-c2ccc([C@@H](C)CN(C)C)cc2)c2c1[nH]c(=O)c1sccc12`, the inhibition was 8.68% (enzyme activity; inhibitor; 0.1 µM).
With `CCCCC(=O)Nc1ccc(-c2ccc3ncn(CCC)c(=O)c3c2)cn1` the remaining binding was 52% (binding; competition with immobilised ligand; 0.5 µM).
`N#Cc1ccc(NC(=O)Nc2ccccc2)cc1` gave a remaining binding of 66% (cell-free assay; competition with immobilised ligand; 25 µM).
With `CO[C@@H]1[C@H](N(C)C(=O)c2ccccc2)C[C@H]2O[C@]1(C)n1c3ccccc3c3c4c(c5c6ccccc6n2c5c31)C(=O)NC4` the inhibition was 30% (enzyme activity; inhibitor; 1 µM).
